Test results published in ChEMBL document CHEMBL3779826, “Converting maslinic acid into an effective inhibitor of acylcholinesterases” (Eur J Med Chem, 2015).

Legend:
Acetylcholinesterase = Acetylcholinesterase (Electrophorus electricus, UniProt O42275); assay: Inhibition of Electrophorus electricus AChE using acetylthiocholine iodide as substrate preincubated for 20mins before the addition of substrate by Ellman's method; settings: for Ki: read-out: Ki
[1] = target: Acetylcholinesterase (Electrophorus electricus) (UniProt O42275); assay: Mixed type inhibition of Electrophorus electricus AChE by Lineweaver-Burk plot analysis
Sequence of Acetylcholinesterase (Electrophorus electricus) (O42275 24-633 limits assumed): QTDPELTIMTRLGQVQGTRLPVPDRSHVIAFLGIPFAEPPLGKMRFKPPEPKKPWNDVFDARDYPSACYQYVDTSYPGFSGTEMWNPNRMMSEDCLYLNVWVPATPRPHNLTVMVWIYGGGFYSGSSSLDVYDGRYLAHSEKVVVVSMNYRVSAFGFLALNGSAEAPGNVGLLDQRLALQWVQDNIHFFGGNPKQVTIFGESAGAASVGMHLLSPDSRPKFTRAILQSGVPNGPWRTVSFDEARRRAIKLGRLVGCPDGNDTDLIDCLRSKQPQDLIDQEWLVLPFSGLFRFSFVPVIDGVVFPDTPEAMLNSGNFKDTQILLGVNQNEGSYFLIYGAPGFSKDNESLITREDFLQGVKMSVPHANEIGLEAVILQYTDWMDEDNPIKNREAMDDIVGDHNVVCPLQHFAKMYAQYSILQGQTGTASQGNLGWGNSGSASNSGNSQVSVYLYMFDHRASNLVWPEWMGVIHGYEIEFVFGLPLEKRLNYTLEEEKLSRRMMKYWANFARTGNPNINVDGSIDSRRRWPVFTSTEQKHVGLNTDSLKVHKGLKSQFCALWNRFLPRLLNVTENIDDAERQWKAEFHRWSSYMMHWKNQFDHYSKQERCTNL
How it was run: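 Ellman kinetics at 30 °C in pH 8.0 Tris-HCl with DTNB. Enzyme plus inhibitor (3 concentrations and a water blank) was preincubated for 20 min, then ATChI was added at 0.9375, 0.625, 0.325 or 0.1875 mM. A415 was read every minute for 30 min, in triplicate. Mode, Ki and Ki' came from Lineweaver-Burk, Dixon and Cornish-Bowden plots.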

Cholinesterase = Cholinesterase (Equus caballus, UniProt P81908); assay: Inhibition of equine serum BChE using butyrylthiocholine iodide as substrate preincubated for 20mins before the addition of substrate by Ellman's method; settings: for Ki: read-out: Ki
Sequence of Cholinesterase (P81908 whole entry): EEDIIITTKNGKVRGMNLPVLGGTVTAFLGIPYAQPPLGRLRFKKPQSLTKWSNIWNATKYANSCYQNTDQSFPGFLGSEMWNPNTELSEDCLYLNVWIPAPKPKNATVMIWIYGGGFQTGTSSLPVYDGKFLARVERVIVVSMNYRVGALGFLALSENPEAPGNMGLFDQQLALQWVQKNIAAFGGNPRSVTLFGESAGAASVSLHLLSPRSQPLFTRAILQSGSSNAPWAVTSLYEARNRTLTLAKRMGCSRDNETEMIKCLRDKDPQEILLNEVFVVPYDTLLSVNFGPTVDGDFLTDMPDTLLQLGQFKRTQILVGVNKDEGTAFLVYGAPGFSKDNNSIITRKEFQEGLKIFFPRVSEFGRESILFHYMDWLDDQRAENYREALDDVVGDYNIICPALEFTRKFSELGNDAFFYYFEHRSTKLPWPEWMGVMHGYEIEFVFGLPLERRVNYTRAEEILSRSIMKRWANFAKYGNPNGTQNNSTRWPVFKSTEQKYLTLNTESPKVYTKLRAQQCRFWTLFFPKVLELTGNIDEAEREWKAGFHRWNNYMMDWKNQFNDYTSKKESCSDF

[2] = target: Cholinesterase (Equus caballus) (UniProt P81908); assay: Inhibition of equine serum BChE at 10 uM using butyrylthiocholine iodide as substrate preincubated for 20mins before the addition of substrate by Ellman's method
Sequence of Cholinesterase (Equus caballus) (P81908 whole entry): as above
How it was run: (§1)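 Ellman assay: enzyme in Tris-HCl pH 8.0 with NaN3, plus DTNB (3 mM stock with NaCl and MgCl2), was preincubated with compound at 30 °C for 20 min. Thiocholine substrate was then added and absorbance at 415 nm recorded at 30 °C for 30 min at 1-min intervals, in triplicate. Residual DMSO below 0.5%.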

[3] = target: Carbonic anhydrase 2 (Bos taurus) (UniProt P00921); assay: Inhibition of bovine erythrocte carbonic anhydrase 2 at 10 uM
Sequence of Carbonic anhydrase 2 (Bos taurus) (P00921 2-260 limits assumed): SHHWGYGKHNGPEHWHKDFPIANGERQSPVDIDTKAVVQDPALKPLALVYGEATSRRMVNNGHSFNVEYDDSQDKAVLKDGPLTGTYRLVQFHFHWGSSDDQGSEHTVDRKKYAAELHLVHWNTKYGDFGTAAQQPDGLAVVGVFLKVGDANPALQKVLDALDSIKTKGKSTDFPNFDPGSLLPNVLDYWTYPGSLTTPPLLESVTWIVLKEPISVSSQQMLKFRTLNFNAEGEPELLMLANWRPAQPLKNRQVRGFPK

Candida antarctica [4] = assay: Inhibition of Candida antarctica lipase at 10 uM using 4-NA as substrate preincubated for 20 mins before the addition of substrate
How it was run: (§2)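 Candida antarctica lipase in 50 mM Tris-HCl pH 8.0 was preincubated with compound at 37 °C for 20 min. Reaction started with 4-NA ([…] as added). Absorbance at 415 nm was read kinetically at 37 °C for 10 min at 1-min intervals. Relative inhibition was taken as the ratio of linear-range slopes, compound over blank.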

[5] = target: Acetylcholinesterase (Electrophorus electricus) (UniProt O42275); settings: 10 uM
[6] = target: Cholinesterase (Equus caballus) (UniProt P81908); assay: Inhibition of equine serum BChE at 40 uM using butyrylthiocholine iodide as substrate preincubated for 20mins before the addition of substrate by Ellman's method; how it was run: as §1
[7] = target: Carbonic anhydrase 2 (Bos taurus) (UniProt P00921); assay: Inhibition of bovine erythrocte carbonic anhydrase 2 at 40 uM
Candida antarctica [8] = assay: Inhibition of Candida antarctica lipase at 40 uM using 4-NA as substrate preincubated for 20 mins before the addition of substrate
How it was run: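 Candida antarctica lipase (stock 2.003 U/ml) in 50 mM Tris-HCl pH 8.0, preincubated with compound at 37 °C for 20 min. Reaction started with 4-NA; absorbance at 415 nm followed at 37 °C for 10 min at 1 min intervals. Relative inhibition taken as the ratio of linear-range slopes, compound over blank.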

[9] = target: Acetylcholinesterase (Electrophorus electricus) (UniProt O42275); settings: 40 uM
[10] = target: Acetylcholinesterase (Electrophorus electricus) (UniProt O42275); assay: Inhibition of Electrophorus electricus AChE at 3 uM using acetylthiocholine iodide as substrate preincubated for 20mins before the addition of substrate by Ellman's method; how it was run: as §1
[11] = target: Cholinesterase (Equus caballus) (UniProt P81908); assay: Inhibition of equine serum BChE at 3 uM using butyrylthiocholine iodide as substrate preincubated for 20mins before the addition of substrate by Ellman's method; how it was run: as §1
[12] = target: Carbonic anhydrase 2 (Bos taurus) (UniProt P00921); assay: Inhibition of bovine erythrocte carbonic anhydrase 2 at 3 uM
Candida antarctica [13] = assay: Inhibition of Candida antarctica lipase at 3 uM using 4-NA as substrate preincubated for 20 mins before the addition of substrate; how it was run: as §2
[14] = Cytotoxic activity against mouse NIH/3T3 cells by SRB assay; format: cell-based; settings: NIH3T3
How it was run: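 Mouse embryonic fibroblasts grown as monolayers in RPMI 1640 with 10% heat-inactivated FBS and penicillin/streptomycin at 37 °C under 5% CO2. Cytotoxicity read by photometric sulforhodamine-B microculture colorimetric assay, reported as IC50.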

[15] = target: Cholinesterase (Equus caballus) (UniProt P81908); assay: Mixed type inhibition of equine serum BChE by Lineweaver-Burk plot analysis
[16] = target: Acetylcholinesterase (Electrophorus electricus) (UniProt O42275); assay: Inhibition of Electrophorus electricus AChE at 5 uM using acetylthiocholine iodide as substrate preincubated for 20mins before the addition of substrate by Ellman's method; how it was run: as §1
[17] = target: Cholinesterase (Equus caballus) (UniProt P81908); assay: Inhibition of equine serum BChE at 5 uM using butyrylthiocholine iodide as substrate preincubated for 20mins before the addition of substrate by Ellman's method; how it was run: as §1
[18] = target: Carbonic anhydrase 2 (Bos taurus) (UniProt P00921); assay: Inhibition of bovine erythrocte carbonic anhydrase 2 at 5 uM
Candida antarctica [19] = assay: Inhibition of Candida antarctica lipase at 5 uM using 4-NA as substrate preincubated for 20 mins before the addition of substrate; how it was run: as §2

Sequence of Acetylcholinesterase (O42275 whole entry): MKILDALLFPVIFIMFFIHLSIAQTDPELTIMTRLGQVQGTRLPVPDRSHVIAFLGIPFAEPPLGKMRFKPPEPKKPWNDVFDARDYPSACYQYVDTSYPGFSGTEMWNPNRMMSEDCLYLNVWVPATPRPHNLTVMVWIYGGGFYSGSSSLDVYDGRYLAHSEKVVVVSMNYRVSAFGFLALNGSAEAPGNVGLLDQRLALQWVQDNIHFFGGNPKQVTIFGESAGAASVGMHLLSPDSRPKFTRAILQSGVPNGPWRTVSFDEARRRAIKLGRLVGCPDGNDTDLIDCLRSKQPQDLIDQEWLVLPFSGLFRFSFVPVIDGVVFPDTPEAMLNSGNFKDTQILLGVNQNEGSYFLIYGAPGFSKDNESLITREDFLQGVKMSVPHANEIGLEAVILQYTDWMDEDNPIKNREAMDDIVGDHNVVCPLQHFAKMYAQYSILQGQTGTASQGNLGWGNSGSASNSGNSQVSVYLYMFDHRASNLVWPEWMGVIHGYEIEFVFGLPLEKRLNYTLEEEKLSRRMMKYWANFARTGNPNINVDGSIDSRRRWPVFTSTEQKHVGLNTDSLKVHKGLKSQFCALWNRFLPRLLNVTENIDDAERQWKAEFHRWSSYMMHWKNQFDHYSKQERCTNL

## CC1(C)CC[C@]2(C(=O)OCCCI)CC[C@]3(C)C(=CC[C@@H]4[C@@]5(C)C[C@@H](O)[C@H](O)C(C)(C)[C@@H]5CC[C@]43C)[C@@H]2C1
Acetylcholinesterase
  IC50: 10.3 µM
  Ki: 6.01 µM
[1]
  Kiuc: 13.4 µM
Cholinesterase
  Ki: > 20 µM
[2]
  inhibition: 0%
[3]
  inhibition: 6%
Candida antarctica [4]
  inhibition: 0%
[5]
  inhibition: 51%

## CC1(C)CC[C@]2(C(=O)OC/C=C\CCl)CC[C@]3(C)C(=CC[C@@H]4[C@@]5(C)C[C@@H](O)[C@H](O)C(C)(C)[C@@H]5CC[C@]43C)[C@@H]2C1
Acetylcholinesterase
  IC50: 17.6 µM
  Ki: 22.5 µM
[1]
  Kiuc: 9.38 µM
Cholinesterase
  Ki: > 80 µM
[6]
  inhibition: 7%
[7]
  inhibition: 1%
Candida antarctica [8]
  inhibition: 0%
[9]
  inhibition: 79%

## CCCCCCOC(=O)[C@]12CCC(C)(C)C[C@H]1C1=CC[C@@H]3[C@@]4(C)C[C@@H](O)[C@H](O)C(C)(C)[C@@H]4CC[C@@]3(C)[C@]1(C)CC2
Acetylcholinesterase
  IC50: 4.38 µM
  Ki: 4.78 µM
[1]
  Kiuc: 5.11 µM
Cholinesterase
  Ki: > 6 µM
[10]
  inhibition: 62%
[11]
  inhibition: 0%
[12]
  inhibition: 0%
Candida antarctica [13]
  inhibition: 0%

## CC1(C)CC[C@]2(C(=O)OCc3ccc(Cl)cc3Cl)CC[C@]3(C)C(=CC[C@@H]4[C@@]5(C)C[C@@H](O)[C@H](O)C(C)(C)[C@@H]5CC[C@]43C)[C@@H]2C1
Acetylcholinesterase
  IC50: 4.63 µM
  Ki: 2.03 µM
[1]
  Kiuc: 9.24 µM
Cholinesterase
  Ki: > 6 µM
[10]
  inhibition: 43%
[11]
  inhibition: 0%
[12]
  inhibition: 0%
Candida antarctica [13]
  inhibition: 0%
[14]
  IC50: 17.3 µM

## CC1(C)CC[C@]2(C(=O)OCCCBr)CC[C@]3(C)C(=CC[C@@H]4[C@@]5(C)C[C@@H](O)[C@H](O)C(C)(C)[C@@H]5CC[C@]43C)[C@@H]2C1
Acetylcholinesterase
  IC50: 31.2 µM
  Ki: 34.9 µM
[1]
  Kiuc: 24.4 µM
Cholinesterase
  Ki: > 80 µM
[6]
  inhibition: 16%
[7]
  inhibition: 1%
Candida antarctica [8]
  inhibition: 18%
[9]
  inhibition: 39%

## CCCOC(=O)[C@]12CCC(C)(C)C[C@H]1C1=CC[C@@H]3[C@@]4(C)C[C@@H](O)[C@H](O)C(C)(C)[C@@H]4CC[C@@]3(C)[C@]1(C)CC2
Acetylcholinesterase
  IC50: 8.76 µM
  Ki: 16.9 µM
[1]
  Kiuc: 15.4 µM
Cholinesterase
  Ki: > 6 µM
[10]
  inhibition: 56%
[11]
  inhibition: 0%
[12]
  inhibition: 0%
Candida antarctica [13]
  inhibition: 0%

## CC1(C)CC[C@]2(C(=O)O)CC[C@]3(C)C(=CC[C@@H]4[C@@]5(C)C[C@H](O)[C@H](O)C(C)(C)[C@@H]5CC[C@]43C)[C@@H]2C1 [AUGUSTIC ACID]
Acetylcholinesterase
  Ki: > 30 µM
Cholinesterase
  IC50: 16.6 µM
  Ki: 35.6 µM
[15]
  Kiuc: 10.6 µM

## CC1(C)CC[C@]2(C(=O)O)CC[C@]3(C)C(=CC[C@@H]4[C@@]5(C)C[C@@H](O)[C@H](O)C(C)(C)[C@@H]5CC[C@]43C)[C@@H]2C1 [MASLINIC ACID]
Acetylcholinesterase
  Ki: > 100 µM
Cholinesterase
  Ki: > 100 µM
[14]
  IC50: 16.6 µM

## CC1(C)CC[C@]2(C(=O)OCCCCCl)CC[C@]3(C)C(=CC[C@@H]4[C@@]5(C)C[C@@H](O)[C@H](O)C(C)(C)[C@@H]5CC[C@]43C)[C@@H]2C1
Acetylcholinesterase
  IC50: 10.5 µM
  Ki: 1.68 µM
Cholinesterase
  Ki: > 10 µM
[16]
  inhibition: 79%
[17]
  inhibition: 0%
[18]
  inhibition: 0%
Candida antarctica [19]
  inhibition: 0%
